According to the RNAGym collection of RNA variant scans (doi:10.1126/science.aae0568):
Variants at the floor of the assay were thinned out.

B1: tRNA (parent)
chain: GUUCCGUUGGCGUAAUGGUAACGCGUCUCCCUCCUAAGGAGAAGACUGCGGGUUCGAGUCCCGUACGGAACG

Variants of: B1
Experiment: yeast fitness relative to wild type (ratio to wild type); higher = fitter; tRNA-Arg(CCU), competitive growth, 37 C, YPD
How it was run: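 Variants of the tRNA-Arg(CCU) gene were chemically synthesised with a 3% per-site mutation rate across 69 sites and placed at the native genomic locus in Saccharomyces cerevisiae. Six parallel replicates of the pooled strains were competed in YPD at 37°C for 24 hours, and gene amplicons from the start and end populations were read by 100-nucleotide paired-end sequencing. Darwinian fitness relative to wild type was derived from changes in genotype frequencies. Genotypes required ≥ 100 starting reads, and estimates < 0.5 were set to 0.5.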

Variant	yeast fitness
GUUCCGUUGGGGUAAUGGUAACGCGUUUCCCUCCUAAGGAGACGACUGCGGGUUCGAGUCCCGUACGGAACG [C11G C27U A43C]	0.502
GUUCCGUUGGGGUAAUGGUAACGUGUCUCUCUCCUAAGGAGAAGACUGCGGGUACGAGUCCCGUACGGAACG [C11G C24U C30U U54A]	≤ 0.5
GUUCCGUUGGGGUAAUGGUAACGUGUCUCCCUCCUAAGGAGGAGACUGCGGGUUCGAGUCCCGUGCGGAACG [C11G C24U A42G A65G]	≤ 0.5
GUUCCGUUGGGGUAAUGGUAAUGCGUCUCCCUCCUAAGGAGAAGACUGCGGGCUCGAGUCCCGUACGGAACG [C11G C22U U53C]	≤ 0.5
GUUCCGUUGGGGUAAUGGUAAGGCGUCUCCCUCCUAAGGAGAAGACUGCGGGUUCGAGUCCCGUACGGAACG [C11G C22G]	0.675
GUUCCGUUGGGGUAAUGGUAAAGCGUCUCCCUCCUAAGGAGAAGACUGCGGGUUCGAGUCCCGUACGGAACG [C11G C22A]	0.608
GUUCCGUUGGGGUAAUGGUAAUGCGUCUCCCUCCUAAGGAGAAGACUGCGGGUUCGAGUCCCGUACGGAACG [C11G C22U]	0.653
GUUCCGUUGGGGUAAUGGUAACGUGUCUCCCUCCUAAGGAGAAGACUGCGGGUUCGAGUCCCGUACGGAACG [C11G C24U]	0.583
GUUCCGUUGGGGUAAUGGUAACGGGUCUCCCUCCUAAGGAGAAGACUGCGGGUUCGAGUCCCGUACGGAACG [C11G C24G]	≤ 0.5
GUUCCGUUGGGGUAAUGGUAAAGCGUGUCCUUCCUAAGGAGAAGACUGCGGGUUCGAGACCCGUACGGAACG [C11G C22A C27G C31U U59A]	0.569
GUUCCGUUGGGGUAAUGGUAACGUAUCUCCCUCCUAAGGAGGAGACUGCGGGUUCGAGUCCCGUACGGAACG [C11G C24U G25A A42G]	≤ 0.5
GUUCCGUUGGGGUAAUGGUAACGGGUCUCCCUCCUAAGGAGUAGACUGCGGGUUCGAGUCCCGUACGGAACG [C11G C24G A42U]	≤ 0.5
GUUCCGUUGGGGUAAUGGUAAGGCGUGUCCCUCCUAAGGAGAAGACUGUGGGUUCGAGUCCUGUACGGAACG [C11G C22G C27G C49U C62U]	≤ 0.5
GUUCCGUUGGGGUAAUGGUAACGUAUCUCCCUCCUAAGGAGAAGACGGCGGGUUCGAGUCCCGUACGGAACG [C11G C24U G25A U47G]	≤ 0.5
GUUCCGUUGGGGUAAUGGUAACGUGUCUCCGUUCUAAGGAGAUGACUGCGGGUUCGAGUCCCGUACGGAACG [C11G C24U C31G C33U A43U]	≤ 0.5
GUUCCGUUGGGGUAAUGGUAACGGGUCUCCCUCCUAAGGAGAAGACUGCGGCUUGGAGUCCCGUACGGAACG [C11G C24G G52C C55G]	0.813
GUUCCGUUGGGGUAAUGGUAAUGCGUCUCCCUCCUAAGGGGAAGACUGCGGGUUGGAGUCGCGUACGGAACG [C11G C22U A40G C55G C61G]	≤ 0.5
GUUCCGUUGGGGUAAUGGUAACGAGUCUCCCUCCUAAGGAGAAGACUGCGGGUUCGAGUCCCGUAUGGAACG [C11G C24A C66U]	≤ 0.5
GUUCCGUUGGGGUAAUGGUAAUGCGUCUCCCUCCUAAGGGGAAGACUGCGGGUUCGAGUGCCCUACGGAACG [C11G C22U A40G C60G G63C]	≤ 0.5

Variant	yeast fitness
GUUCCGUUGGGGUAAUGGUAACGCGUAUCCCUCCUAAGGAGAAGACUGCGGGUUCGAGUCCCGUAAGGAACG [C11G C27A C66A]	≤ 0.5
GUUCCGUUGGGGUAAUGGUAAAGCGUCUCCUUCCUAAGGAGGAGACUGCGGGUUCGAGUCCCGUACGGAACG [C11G C22A C31U A42G]	0.659
GUUCCGUUGGGGUAAUGGUAACGAGUCUCCCUCCUAAGGAGACGACUGCGGGUUCGAGUCCCGUACGGAACG [C11G C24A A43C]	≤ 0.5
GUUCCGUUGGGGUAAUGGUAACGUGUCUCCCUCCUAAGGAGGAGACUGCGGGUUCGAGUCCCGUACGGAACG [C11G C24U A42G]	≤ 0.5
GUUCCGUUGGGGUAAUGGUAAUGCGUCUCCCUCCUAAGGAGAAGACUGCGGGUUCGAGUCCCGUACGGAUCG [C11G C22U A70U]	≤ 0.5
GUUCCGUUGGGGUAAUGGUAACGCGUUUCCCUUCUAAGGAGAAGACUGCGGGUUCGAGUCCCGUACGGAACG [C11G C27U C33U]	0.584
GUUCCGUUGGGGUAAUGGUAACGCGUUUCCCUCCUAUGGAGAAGACUGUGGGUUCGAGUCCCGUACGGAACG [C11G C27U A37U C49U]	≤ 0.5
GUUCCGUUGGGGUAAUGGUAACGCGUUUCCCUCCUAAGGAGACGACUGCGGGUUCGAGUCGCGUACGGAACG [C11G C27U A43C C61G]	≤ 0.5
GUUCCGUUGGGGUAAUGGUAAUGGGUCUCGCUCCUAAGGAGAAGACUGCGGGUUCGAGUCCCGUACGGAACG [C11G C22U C24G C30G]	≤ 0.5
GUUCCGUUGGGGUAAUGGUAACGGGUCUUCCUCCUAAGGAGAAGACUGCGGGUUCGAGUCCGGUAAGGAACG [C11G C24G C29U C62G C66A]	≤ 0.5
GUUCCGUUGGGGUAAUGGUAACGCGUGUGCCUCUUAAGGAGAAGACUGCGGGUUCGAGUCCCGUACGGAACG [C11G C27G C29G C34U]	0.599
GUUCCGUUGGGGUAAUGGUAACGGGUCUCCCUCCUAAGGAGAACACUGCGGGUUCGAGUCCCGUACGGAACG [C11G C24G G44C]	≤ 0.5
GUUCCGUUGGGGUAAUGGUAACGUGUCUCCCUCCUAAGGAGUUGACUGCGGGUUCGAGUCCCGUACGGAACG [C11G C24U A42U A43U]	0.653
GUUCCGUUGGGGUAAUGGUAACGCGUCUCCCUCCUAAGGAGAAGACUGCGGGUUCGGGUCUCGUACGGAACG [C11G A57G C61U]	0.588
GUUCCGUUGGGGUAAUGGUAAGGCGUCUCCCUCCUAAGGAGAAGACUGCGGGUUCGAGUCCUGUACGGAACG [C11G C22G C62U]	≤ 0.5
GUUCCGUUGGGGUAAUGGUAACGCGUAUCCCUCCUAAAGAGAAGACUGCGGGUUGGAGUCCCGUACGGAACG [C11G C27A G38A C55G]	≤ 0.5
GUUCCGUUGGGGUAAUGGUAACGUGUCUCCCUCCUAAGGAGAAGACUACGGGUUCGAGUCCCGUACUGCACG [C11G C24U G48A G67U A69C]	≤ 0.5
GUUCCGUUGGGGUAAUGGUAACGCGUCUCCCUCCUAAGGAGAAGACUGCGGGUUCGAGUCCCGUUCGGUACG [C11G A65U A69U]	0.625
GUUCCGUUGGGGUAAUGGUAACGCGUGUCGCUCCUAAGGAGAAGACUGCGGGUUCGAGUCCCGUACGGACCG [C11G C27G C30G A70C]	0.689
